ChEMBL document CHEMBL3822365, “Probing the Anticancer Action of Oridonin with Fluorescent Analogues: Visualizing Subcellular Localization to Mitochondria” (J Med Chem, 2016)
Activity calls are given as the source filed them. The calls are words filed in the database; no cut-off is given here.

Legend:
[1] = Cytotoxicity against human Bel7402 cells assessed as growth inhibition at 1 uM after 72 hrs by MTT assay; assay type: functional; conditions: Bel-7402, 72 h, read-out: GI
In short: (§1)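 Bel-7402 cells exposed to compound for 72 h, then MTT read-out of percent growth inhibition at the single stated concentration. Values are the mean of three independent experiments.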

[2] = Cytotoxicity against human Bel7402 cells assessed as growth inhibition at 10 uM after 72 hrs by MTT assay; assay type: functional; conditions: Bel-7402, 72 h, read-out: GI; in short: as §1
[3] = Cytotoxicity against human Bel7402 cells assessed as growth inhibition at 100 uM after 72 hrs by MTT assay; assay type: functional; conditions: Bel-7402, 72 h, read-out: GI; in short: as §1
HepG2 [4] = test: Drug uptake in human HepG2 cells at 50 to 100 uM after 1 hr by inverted confocal microscopy; assay type: ADME, cell-based; conditions: hepg2, 1 h
In short: (§2)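 HepG2 cells incubated with probe for 1 h, then intracellular fluorescence imaged by fluorescence microscopy.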

K562 = test: Antiproliferative activity against human K562 cells; assay type: functional, cell-based
HepG2 [5] = test: Drug uptake in human HepG2 cells at 1 uM after 12 hrs by inverted confocal microscopy; assay type: ADME, cell-based; conditions: hepg2, 12 h
In short: (§3)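 Live A549 or HepG2 cells were given 1 μM probe for 12 h and washed with media. Confocal imaging used ex 405/em 460 nm at 40× on an inverted microscope. Each experiment was repeated three times.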

HepG2 [6] = test: Drug uptake in human HepG2 cells at 5 uM after 1 hr by inverted confocal microscopy; assay type: ADME, cell-based; conditions: hepg2, 1 h
In short: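 HepG2 cells were incubated with probe at 5 μM for 1 h and then examined by fluorescence microscopy for intracellular staining.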

HeLa = test: Cytotoxicity against human HeLa cells assessed as inhibition of cell proliferation after 72 hrs by MTT assay; assay type: functional, cell-based
In short: (§4)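 Log-phase cells seeded at 5 × 10^4 cells/mL and exposed to compound for 72 h at 37 °C, 5% CO2. MTT (5 mg/mL) added for a further 4 h, formazan dissolved in DMSO, OD read at 490 nm. Negative reference 0.1% DMSO, positive reference paclitaxel. IC50 given as mean ± SD, n = 3.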

HepG2 [7] = test: Cytotoxicity against human HepG2 cells assessed as inhibition of cell proliferation after 72 hrs by MTT assay; assay type: functional, cell-based; conditions: HepG2, 72 h; in short: as §4
[8] = Drug uptake in human A549 cell cytoplasm at 1 uM after 12 hrs by inverted confocal microscopy; assay type: ADME, cell-based; conditions: a549, 12 h; in short: as §3
A549 [9] = test: Cytotoxicity against human A549 cells assessed as inhibition of cell proliferation after 72 hrs by MTT assay; assay type: functional, cell-based; conditions: A549, 72 h; in short: as §4
A549 [10] = test: Dissipation of mitochondrial membrane potential in human A549 cells assessed as ratio of red to green fluorescence at 1 uM after 12 to 48 hrs by JC-1 staining based confocal microscopy; assay type: functional
In short: (§5)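 A549 cells were exposed to 1 μM compound for 12 to 48 h. They were then loaded with JC-1 at 10 μg/mL for 30 min at 37 °C and washed in PBS for 5 min. Aggregate (red, ex 525/em 600 nm) and monomer (green, ex 490/em 535 nm) signals were read by microplate reader or confocal microscope. Value is the red:green ratio, 10000 cells per condition, mean ± SD of three independent experiments.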

A549 [11] = test: Drug uptake in human A549 cells at 1 uM after 5 mins by inverted confocal microscopy; assay type: ADME, cell-based; conditions: a549, 5 min
A549 [12] = test: Drug uptake in human A549 cells at 1 uM preincubated with compound 26 for 24 hrs followed by compound addition measured after 1 hr by confocal microscopy; assay type: ADME, cell-based; conditions: a549, 1 h
A549 [13] = test: Dissipation of mitochondrial membrane potential in human A549 cells assessed as ratio of red to green fluorescence at 1 uM after 48 hrs by JC-1 staining based confocal microscopy; assay type: functional; in short: as §5
A549 [14] = test: Drug uptake in human A549 cells at 1 uM preincubated with oridonin for 24 hrs followed by compound addition measured after 1 hr by confocal microscopy; assay type: ADME, cell-based; conditions: a549, 1 h
[15] = Drug uptake in mitochondria of human A549 cells at 1 uM after 1 hr by MitoTracker staining based confocal laser scanning microscopy; assay type: ADME; conditions: a549, 1 h
In short: (§6)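 A549 cells were treated with 1 μM probe for 1, 3, 12 or 24 h and washed in PBS. They were then stained with MitoTracker Red CMXRos (200 nM, 0.5 h), washed in cold PBS, fixed with paraformaldehyde and imaged by confocal laser scanning microscopy. Mitochondrial overlap was quantified as Pearson's coefficient (Rr).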

HepG2 [16] = test: Drug uptake in human HepG2 cells at 1 uM after 5 mins by inverted confocal microscopy; assay type: ADME, cell-based; conditions: hepg2, 5 min
[17] = Drug uptake in mitochondria of human A549 cells at 1 uM after 12 hrs by MitoTracker staining based confocal laser scanning microscopy; assay type: ADME; conditions: a549, 12 h; in short: as §6
A549 [18] = test: Drug uptake in human A549 cells at 1 uM preincubated with compound 25 for 24 hrs followed by compound addition measured after 1 hr by confocal microscopy; assay type: ADME, cell-based; conditions: a549, 1 h
[19] = Drug uptake in mitochondria of human A549 cells at 1 uM after 24 hrs by MitoTracker staining based confocal laser scanning microscopy; assay type: ADME; conditions: a549, 24 h; in short: as §6
A549 [20] = test: Dissipation of mitochondrial membrane potential in human A549 cells at 1 uM by JC-1 staining based confocal microscopy; assay type: functional, cell-based; conditions: TDE = time-dependent effect; in short: as §5
[21] = Antiproliferative activity against human NCI-H929 cells assessed as reduction in cell viability after 24 to 72 hrs by MTT assay; assay type: functional, cell-based
A549 [22] = test: Dissipation of mitochondrial membrane potential in human A549 cells at 10 uM after 36 hrs by JC-1 staining based confocal microscopy; assay type: functional, cell-based
In short: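 A549 cells were exposed to 10 μM compound for 36 h or left untreated. They were then loaded with 10 μg/mL JC-1 for 30 min at 37 °C and washed 5 min in PBS. The red-to-green fluorescence shift was viewed by confocal microscopy. Done in triplicate.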

A549 [23] = test: Induction of apoptosis in human A549 cells assessed as cytochrome c release from mitochondria to cytosol at 3 uM after 24 to 48 hrs by MitoTracker probe/DAPI staining based confocal laser scanning microscopy; assay type: functional, cell-based
In short: (§7)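 A549 cells exposed to compound for 24 or 48 h, then stained with MitoTracker Red for 30 min. Cells fixed in 4% formaldehyde, permeabilized with 0.2% Triton X-100 and blocked in 5% BSA for 1 h. Anti-cytochrome c primary antibody applied overnight at 4 °C, then Alexa Fluor 488 goat anti-rabbit for 2 h. DAPI nuclear counterstain, imaged by confocal microscopy.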

A549 [24] = test: Induction of apoptosis in human A549 cells assessed as cytochrome c release from mitochondria to cytosol at 5 uM after 24 to 48 hrs by MitoTracker probe/DAPI staining based confocal laser scanning microscopy; assay type: functional, cell-based; in short: as §7
HepG2 [25] = test: Drug uptake in human HepG2 cells at 20 uM after 1 hr by inverted confocal microscopy; assay type: ADME, cell-based; conditions: hepg2, 1 h; in short: as §2
A549 [26] = test: Dissipation of mitochondrial membrane potential in human A549 cells at 20 uM after 1 to 48 hrs by […]; assay type: functional, cell-based

Structure (SMILES) | inhibition of growth at 1 µM [1] [%] | inhibition of growth at 10 µM [2] [%] | inhibition of growth at 100 µM [3] [%] | IC50 (HeLa) [µM] | IC50 (HepG2 [7]) [µM] | IC50 (A549 [9]) [µM] | also measured
C=C1C(=O)[C@]23[C@H](OC(=O)CCCCCCC)[C@H]1CC[C@H]2[C@@]12CO[C@@]3(O)[C@@H](O)[C@@H]1C(C)(C)CC[C@@H]2O | 57.5 | 92.7 | 94.7 | – | – | – | –
CCN(CC)c1ccc2cc(C(=O)OCCO)c(=O)oc2c1 | 0.7 | 3.7 | 9.5 | – | – | – | Drug uptake (HepG2 [4]): Not Active
C=C1C(=O)[C@]23[C@H](OC(=O)CCC(=O)OCCOC(=O)c4cc5ccc(N(CC)CC)cc5oc4=O)[C@H]1CC[C@H]2[C@@]12CO[C@@]3(O)[C@@H](O)[C@@H]1C(C)(C)CC[C@@H]2O | 11.5 | 72.4 | 94.4 | – | – | – | –
C=C1C(=O)[C@]23C[C@H]1CC[C@H]2[C@]1(COC3=O)[C@@H](OC(C)=O)CCC(C)(C)[C@H]1CO | – | – | – | – | – | – | IC50 (K562): 3.56 µM
C=C1C(=O)[C@]23[C@H](OC(=O)CCC(=O)OCCOC(=O)Cc4cc(=O)oc5cc(N(C)C)ccc45)[C@H]1CC[C@H]2[C@@]12CO[C@@]3(O)[C@@H](O)[C@@H]1C(C)(C)CC[C@@H]2O | 1.1 | 46.4 | 93.3 | 4.6 | 8.8 | 11.2 | Drug uptake (HepG2 [5]): Active; Drug uptake (HepG2 [6]): Active; Drug uptake [8]: Active
C=C1C(=O)[C@]23[C@H](OC(=O)CCCC(=O)OCCCCOC(=O)c4cc5ccc(N(CC)CC)cc5oc4=O)[C@H]1CC[C@H]2[C@@]12CO[C@@]3(O)[C@@H](O)[C@@H]1C(C)(C)CC[C@@H]2O | 88.6 | 94 | 93.8 | 2 | 2.6 | 5.1 | Drug uptake (HepG2 [5]): Active; Ratio (A549 [10]): 1.496; Drug uptake (HepG2 [6]): Active; Drug uptake (A549 [11]): Active; Drug uptake (A549 [12]): Active; Drug uptake [8]: Active; Ratio (A549 [13]): 0.312; Activity (A549 [14]): Not Active; Drug uptake [15]: Active; Drug uptake (HepG2 [16]): Active; Drug uptake [17]: Active; Drug uptake (A549 [18]): Not Active; Drug uptake [19]: Not Active; Activity (A549 [20]): tde
C=C1C(=O)[C@]23[C@H](OC(=O)CCCC(=O)OCCCOC(=O)c4cc5ccc(N(CC)CC)cc5oc4=O)[C@H]1CC[C@H]2[C@@]12CO[C@@]3(O)[C@@H](O)[C@@H]1C(C)(C)CC[C@@H]2O | 2.7 | 89.9 | 94.6 | – | – | – | –
C=C1C(=O)[C@]23[C@H](O)[C@H]1CC[C@H]2[C@]12CCCC(C)(C)[C@H]1[C@H](O)[C@@]3(O)OC2 | – | – | – | – | – | – | IC50 [21]: 850 nM
C=C1C(=O)[C@]23[C@H](OC(=O)CCCC(=O)OCCOCCOC(=O)c4cc5ccc(N(CC)CC)cc5oc4=O)[C@H]1CC[C@H]2[C@@]12CO[C@@]3(O)[C@@H](O)[C@@H]1C(C)(C)CC[C@@H]2O | 1.4 | 70.1 | 94.6 | – | – | – | –
C[C@H]1C(=O)[C@]23[C@H](O)[C@H]1CC[C@H]2[C@@]12CO[C@@]3(O)[C@@H](O)[C@@H]1C(C)(C)CC[C@@H]2O | 2.1 | 4.2 | 57.2 | 52.7 | 70.6 | 67 | –
C=C1C(=O)[C@]23[C@H](OC(=O)CCCC(=O)OCCOC(=O)c4cc5ccc(N(CC)CC)cc5oc4=O)[C@H]1CC[C@H]2[C@@]12CO[C@@]3(O)[C@@H](O)[C@@H]1C(C)(C)CC[C@@H]2O | 4.9 | 85 | 94.6 | – | – | – | –
C=C1C(=O)[C@]23[C@H](OC(=O)Cc4cc(=O)oc5cc(N(C)C)ccc45)[C@H]1CC[C@H]2[C@@]12CO[C@@]3(O)[C@@H](O)[C@@H]1C(C)(C)CC[C@@H]2O | 13.6 | 94.5 | 92.4 | – | – | – | –
C=C1C(=O)[C@]23[C@H](O)[C@H]1CC[C@H]2[C@@]12CO[C@]3(O)[C@@H](O)[C@@H]1C(C)(C)CC[C@@H]2O [ORIDONIN] | 37.9 | 94.8 | 94.6 | 17.8 | 15.2 | 10.4 | Activity (A549 [22]): Active; Activity (A549 [23]): Active; Activity (A549 [24]): Active
CCN(CC)c1ccc2cc(C(=O)OCCCCOC(=O)CCCC(=O)O[C@@H]3[C@H]4CC[C@H]5[C@@]67CO[C@@](O)([C@@H](O)[C@@H]6C(C)(C)CC[C@@H]7O)[C@@]35C(=O)[C@@H]4C)c(=O)oc2c1 | 1.8 | 3.7 | 37.2 | 79.6 | 144 | 78 | Drug uptake (HepG2 [25]): Not Active; Activity (A549 [26]): inactive
